Screening data from PubChem BioAssay.
MC4R ag barr: agonists of human melanocortin 4 receptor (MC4R) beta-arrestin. P32245. U2OS MC4R beta-arrestin complementation, luminescence; percent of melanotan II response, DMSO zero. activation, % at 8.9 µM. hit rate 0.98% among 360,000. AID 540308;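 active = activation above a per-plate cutoff, the mean activation of sample wells on that plate plus 3 SD, cut at about 8% in these data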
Target sequence (P32245 whole entry, looked up): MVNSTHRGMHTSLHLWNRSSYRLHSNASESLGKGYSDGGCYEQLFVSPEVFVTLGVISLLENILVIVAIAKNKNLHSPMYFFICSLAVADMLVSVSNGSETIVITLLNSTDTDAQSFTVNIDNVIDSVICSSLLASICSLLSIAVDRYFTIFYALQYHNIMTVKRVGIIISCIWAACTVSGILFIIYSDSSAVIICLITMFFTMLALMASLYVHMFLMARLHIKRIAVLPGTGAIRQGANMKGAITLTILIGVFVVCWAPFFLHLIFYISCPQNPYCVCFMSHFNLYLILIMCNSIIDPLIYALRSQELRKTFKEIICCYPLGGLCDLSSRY
Granule exo inh: lytic granule exocytosis inhibition; TALL-104 LAMP-1 surface exposure, flow cytometry; cells stimulated with thapsigargin and PMA; AID 651702; inhibition, % at 10 µM; hit rate 0.66% among 360,000;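 active = inhibition above about 55%, limit read from the data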
MC4R antagonist: human MC4R antagonism in cAMP assay; MC4R-expressing cells, MTII-stimulated cAMP, LANCE TR-FRET; inhibition, % at 6.5 µM; hit rate 0.48% among 360,000; AID 540295;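 active = inhibition above its plate's cutoff, the mean of tested wells on that plate plus 3 SD, cut at about 29% in these data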;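 note: 0% = Melanotan II alone and 100% = Melanotan II plus saturating MCL0020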
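Assay system: U2OS-MC4R stable cell line; Also added: Melanotan II; Technique: Eu-cAMP/anti-cAMP TR-FRET, emission 671 nm; Times: 30-min compound, 1-h challenge, 1-h detection, room temperature.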
ABCB6 inh 2: human ABCB6 transporter inhibition | Q9NP58 | K562-ABCB6 porphyrin accumulation, flow cytometry, 1 h; hits give low values | fluorescence ratio to DMSO, % at 10 µM | hit rate 0.19% among 360,000;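 active = fluorescence ratio to DMSO below 75%, the collection mean minus 3 SD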;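 note: signal is porphyrin accumulated inside mitochondria; 100% equals median channel fluorescence of DMSO control wells; lower ratio means ABCB6 inhibition with less porphyrin fluorescence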
Tb MetRS inh: blocks T. brucei methionyl-tRNA synthetase activity. purified T. brucei MetRS, ATP depletion, Kinase-Glo luminescence. inhibition, % at 11.9 µM. hit rate 0.4% among 360,000;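 active = inhibition above a per-plate cutoff of the control wells' mean inhibition plus 3 SD, cut at about 5.5% in these data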;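 note: 0% = DMSO wells median and 100% = median of wells with control inhibitor compound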
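System: purified T. brucei MetRS enzyme / Detection: Kinase-Glo luciferase luminescence reporting remaining unconsumed ATP / Medium: HEPES buffer with MgCl2, KCl, DTT, spermine, BSA, pyrophosphatase / Replication: singlicate, one well per compound / Evaluation: percent inhibition relative to median high and low control wells / Schedule: 2 h aminoacylation at 25 °C after 15 min preincubation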
hiPSC survival: enhancers of human iPSC single-cell survival | hiPSC single-cell survival, ATPlite luminescence; 100% = ROCK inhibitor wells, 0% = DMSO | survival enhancement, % at 20 µM | hit rate 0.044% among 360,000; in the data active = survival enhancement above about 18%;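 note: cells exposed to compounds for 16 hours before the ATP read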
Tb MetRS conf: Trypanosoma brucei MetRS inhibition confirmed | shares compounds with Tb MetRS inh | hit rate 93% among 1,400 | inhibition, % at 11.9 µM | T. brucei MetRS enzyme, luminescence (ATP depletion) | AID 624412; in the data active = inhibition above about 7%
Jurkat tox: Jurkat T cell cytotoxicity for MetRS hits; inhibition, % at 8.3 µM; AID 624413; Jurkat cells viability, ATP luminescence; shares compounds with Tb MetRS inh; hit rate 12% among 1,400; in the data active = inhibition above about 15%;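 note: 0% = vehicle and 100% = reference inhibitor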
TbMetRS FP orth: orthogonal test for Trypanosoma brucei MetRS inhibitors; shares compounds with Tb MetRS inh; purified T. brucei MetRS, fluorescence polarization; inhibition, % at 11.9 µM; hit rate 44% among 1,400; AID 651607; in the data active = inhibition above about 17%;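 note: 0% = vehicle wells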
* = called active by the depositor; x = not tested or not shown. Shown are actives, neighbours in structure and some others; about 2.6% of the full set was active somewhere.

SMILES	MC4R ag barr	Granule exo inh	MC4R antagonist	ABCB6 inh 2	Tb MetRS inh	hiPSC survival	Tb MetRS conf	Jurkat tox	TbMetRS FP orth
Clc1ccc(SCc2nc3ccccc3[nH]2)cc1	-2	-2	10	96	17*	-3	30*	8	13
COc1c(Cl)cc(Cl)cc1CNc1ccc(S(N)(=O)=O)cc1	-1	-2	-1	97	16*	0	25*	17*	12
C=CCOc1c(Br)cc(C2NC(=O)NC(C)=C2C(C)=O)cc1OCC (centres undefined)	0	0	14	100	7.0*	1	15*	-7	7
Cn1nnc(NCc2cc(Br)ccc2OCc2cccs2)n1	-1	3	3	104	20*	1	28*	3	13
CCn1cnc2cc(NCc3cccc(OC)c3O)ccc21	-1	-5	0	99	18*	0	36*	4	15
COC(=O)C1=C(N)Oc2cc(C)n(Cc3ccco3)c(=O)c2C1c1cccc(Cl)c1 (centres undefined)	-2	2	9	99	52*	-1	6	4	2
CC(Oc1ccc2c(-c3ccccc3)cc(=O)oc2c1)C(=O)NC(Cc1c[nH]c2ccc(O)cc12)C(=O)O (centres undefined)	-1	-4	8	101	7.4*	4	17*	-4	7
O=C(Nc1ccccc1)Nc1ncc([N+](=O)[O-])s1	-1	8	3	90	6.4*	-1	10*	63*	-3
O=C(Cc1ccc(F)cc1)Nc1nnc(SCC(=O)NC2CCCC2)s1	-1	1	7	94	1	0	x	x	x
O=C1NC(=O)C(=C2CCCCCC2)S1	-2	2	-3	92	-1	0	x	x	x
O=C(Cn1nnc2ccccc2c1=O)NCCc1ccc(Cl)cc1Cl	1	-1	-3	103	6.5*	0	34*	4	10
CN1CCN(CCCNC(=O)c2ccc(/C=C3\Oc4ccccc4N(Cc4ccccc4F)C3=O)cc2)CC1	6	26	3	99	0	0	x	x	x
Brc1cnc2nc(SCc3nc4ccccc4[nH]3)[nH]c2c1	-1	-8	11	96	57*	0	85*	-2	65*
CC(=O)N1CCC(N(CCN2CCOCC2)C(=S)Nc2cc(C)ccc2C)CC1	-1	-3	7	97	-1	0	x	x	x
O=C(Nc1ccc(Br)cc1)c1cccc(-n2cnnn2)c1	0	-6	1	87	6.5*	0	13*	2	6
FC(F)(F)c1cccc(CNC(=S)Nc2ccccc2)c1	4	2	-5	91	15*	-1	29*	1	9
Cc1cc(C)n(C(=O)c2ccc(C)c(S(=O)(=O)N3CCCCC3)c2)n1	-1	-3	-1	90	-1	-3	x	x	x
Nn1c(SCC(=O)NC2CCS(=O)(=O)C2)nnc1-c1ccco1 (centres undefined)	1	-1	8	90	0	-1	x	x	x
Cc1ccc(NC(=S)N/N=C/c2c(C)[nH]c3ccccc23)cc1	-1	1	-11	107	0	-4	x	x	x
CCC/C(O)=C1\C(=O)CCCC1=NCCc1c(C)[nH]c2ccccc12	1	-9	5	92	-1	0	x	x	x
CCc1nc(N)c(C#N)c(-c2ccc(F)cc2)c1C	7	-1	0	97	0	0	x	x	x
COCCN(C(=O)COc1ccccc1C#N)c1c(N)n(Cc2ccccc2)c(=O)[nH]c1=O	-2	-4	1	102	0	0	x	x	x
CC(=O)NCC1COc2ccccc2O1 (centres undefined)	-2	-3	0	98	-1	0	x	x	x
Cc1nc(SCC(=O)c2cccs2)c2oc3ccccc3c2n1	4	4	6	95	0	-1	x	x	x
O=C(COc1cccc(-n2cnnn2)c1)Nc1ccccc1	3	6	-4	99	11*	-1	19*	9	17*
SMILES	MC4R ag barr	Granule exo inh	MC4R antagonist	ABCB6 inh 2	Tb MetRS inh	hiPSC survival	Tb MetRS conf	Jurkat tox	TbMetRS FP orth
CSc1ccc(CN2CCC(C)(Oc3cccc(F)c3)C2)cc1 (centres undefined)	0	-1	-1	99	0	-1	x	x	x
COc1ccc(NC(=O)COc2cccc(-n3cnnn3)c2)cc1	0	-18	-2	101	10.0*	0	20*	-1	13
O=C(NC1CCc2ccccc21)c1cc(COc2ccc(F)cc2F)on1 (centres undefined)	-2	-2	-1	95	-1	3	x	x	x
CCCCN1C=C(C(C)=O)C(=O)CC1	-2	0	-5	97	0	0	x	x	x
C=CCOc1c(Br)cc(C2C3=C(CCCC3=O)N(C)C3=C2C(=O)CCC3)cc1OCC	-2	-2	-6	100	9.5*	0	16*	-7	10
O=C(CSCC(=O)OCn1nnc2ccccc2c1=O)Nc1ccc(Cl)cc1	-2	-2	16	102	16*	-1	14*	6	3
OC(c1cccc(Cl)c1)c1nc(-c2ccoc2)cs1 (centres undefined)	-1	12	6	99	0	1	x	x	x
Clc1ccc(/C(Cc2nc3ccccc3[nH]2)=N\Nc2ccccc2)cc1	0	6	4	110	8.6*	-3	32*	4	17*
N#CC(C#N)=NNc1ccc2cn[nH]c2c1	x	15	x	88	9.9*	0	24*	30*	54*
O=S(=O)(Nn1c(O)c(C=C2N=c3ccccc3=N2)sc1=S)c1ccccc1	0	43	18	103	55*	0	65*	-5	39*
O=C(Cc1ccc(Cl)cc1)Nc1cc(S(=O)(=O)N2CCOCC2)ccc1N1CCCC1	-2	-11	14	102	39*	0	52*	-1	28*
CS(=O)(=O)c1ccc(NC(=O)c2cccc(-n3cnnn3)c2)cc1	-1	0	-2	86	0	-1	x	x	x
CCOC(=O)c1[nH]c2ccc(OC)cc2c1NC(=S)N1CCN(c2cccc(C)c2C)CC1	2	-2	-2	103	0	3	x	x	x
Clc1ccc(OCCSCc2nc3ccccc3[nH]2)cc1	-2	0	2	117	58*	1	73*	5	48*
